Screening data deposited in PubChem by Broad Institute.
dFosB activator = activators of mouse delta FosB homodimer. P13346. purified delta FosB, TAMRA-CDK5 oligo fluorescence polarization; percent of positive-control signal above neutral wells. activation, % at 25 µM. hit rate 0.99% among 340,000. AID 493131;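 active = mean activation above about 17%, with every replicate also reaching it, limit read from the data, passing the limit was not always enough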
Target sequence (P13346 whole entry, looked up): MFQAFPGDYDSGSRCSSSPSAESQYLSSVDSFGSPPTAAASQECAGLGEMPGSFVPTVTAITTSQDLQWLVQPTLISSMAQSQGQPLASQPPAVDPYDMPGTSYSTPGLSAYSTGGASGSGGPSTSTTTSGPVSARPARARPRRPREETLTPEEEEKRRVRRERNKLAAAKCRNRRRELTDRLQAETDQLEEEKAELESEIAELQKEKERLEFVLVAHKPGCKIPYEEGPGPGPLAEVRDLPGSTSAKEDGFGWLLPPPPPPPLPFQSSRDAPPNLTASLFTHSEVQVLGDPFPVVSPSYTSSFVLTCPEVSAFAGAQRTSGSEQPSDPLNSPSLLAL
Statin myotox sup = protects C2C12 myotubes from simvastatin toxicity | ATP luminescence, 48 h; scaled: DMSO 0, geranylgeraniol control 100 | AID 602340 | hit rate 0.78% among 330,000 | rescue of ATP level, % at 7.49 µM;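 active = mean ATP rescue above about 67%, or every replicate alone reaching that limit, limit read from the data, passing the limit was not always enough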;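 note: myotubes were challenged with 10 µM simvastatin during compound exposure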
S100A4 inh HTS = inhibitors of human S100A4 binding to myosin IIA peptide; S100A4/TAMRA-MyoIIA peptide fluorescence polarization; hit rate 0.14% among 360,000; inhibition, % at 10.7 µM;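 active = mean inhibition of at least 70% across replicates, with every replicate also reaching that level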
Target sequence (P26447 whole entry, looked up): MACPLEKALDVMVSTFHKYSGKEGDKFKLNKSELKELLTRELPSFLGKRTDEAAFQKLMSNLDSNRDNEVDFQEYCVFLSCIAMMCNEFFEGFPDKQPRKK
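Material: human S100A4 monomer with TAMRA-labelled myosin IIA peptide; buffer or medium: HEPES pH 7.2 with CaCl2, KCl, NaCl, DTT, Triton; compound dosing: one concentration per compound; schedule: 5 min incubation before reading; benchmarks: neutral control DMSO, positive control TFP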
CAL PDZ FP-1 = human CAL PDZ-peptide interaction inhibition. purified CAL PDZ, TMR-peptide fluorescence polarization, 1 h. inhibition, % at 20 µM. hit rate 0.02% among 330,000. AID 504414;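 active = highest replicate inhibition of at least 40%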;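 note: plate controls were DMSO neutral control wells for no effect and unlabeled competitor peptide control wells for full effect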
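Test system: tagged CAL PDZ domain / Buffer or medium: sodium phosphate/NaCl buffer pH 7.4 with TCEP, IgG, Thesit / Reagent: TMR-labelled reporter peptide T*-PRC34 bound in PDZ groove / Compound dosing: single point, 20 µM / Schedule: 1 h incubation at room temperature before polarization reading / Technique: fluorescence polarization (mP) / Benchmarks: unlabelled peptide, DMSO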
CAL PDZ FP-2 = blocks peptide binding to the human CAL PDZ domain. Q9HD26. purified CAL PDZ, TMR-peptide fluorescence polarization, 1 h. inhibition, % at 24.9 µM. hit rate 0.92% among 300,000. AID 602252;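 active = mean inhibition of at least 30% with at least half of replicates also reaching 30%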;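 note: 0% = DMSO neutral control and 100% = excess unlabeled competitor peptide PRC23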
CDK5 p35 inh = CDK5/p35 (human) kinase inhibition; Recombinant CDK5/p35, ADP-Glo luminescence, 60 min; Q00535+Q15078; inhibition, % at 10 µM; hit rate 0.01% among 330,000;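 active = highest replicate inhibition of at least 50% and at least 75% of replicates reaching 50%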;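 note: plate controls were DMSO neutral control for no effect and GW8510 at 10 µM for full effect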
* hit, by the source's call; ? = inconclusive; . = no result shown. Shown are actives, neighbours in structure and some others; about 2% of the full set was active somewhere.

SMILES | dFosB activator | Statin myotox sup | S100A4 inh HTS | CAL PDZ FP-1 | CAL PDZ FP-2 | CDK5 p35 inh
CCOC(=O)c1cc(NC(=O)NCc2ccco2)c(C)nc1C | -7 | 83* | . | 0 | 1 | 0
O=C(Nc1nc(-c2ccc(Br)cc2)cs1)c1cccnc1 | -8 | . | 2 | -1 | -2 | -1
Cc1cc(C(=O)Nc2cccc3c2O[C@H](CN(C)S(C)(=O)=O)[C@H](C)CN([C@H](C)CO)C3=O)n(C)n1 | . | . | 8 | . | . | .
CNC(=O)c1cc(OCC(F)(F)F)ccc1OCC(F)(F)F | -3 | . | -2 | -3 | -1 | 0
CCOC(=O)N1CCN(Cc2nc3c(c(=O)n(C)c(=O)n3C)n2Cc2ccccc2C)CC1 | -12 | 14 | . | -1 | -3 | 1
CCOC(=O)C1CCN(c2ccc(-c3cccs3)nn2)CC1 | 0 | -59 | 1 | . | 93* | 20
N/C(=N\OC(=O)c1ccc2c(c1)OCO2)c1ccncc1 | -4 | 5 | 3 | -1 | 48* | 0
O=C(c1ccc(OCC2CCCO2)cc1)N1CCN(c2ccccc2)CC1 (stereo not given) | -8 | . | 5 | 0 | 1 | 0
CCC(C)[C@H](NC(=O)NCc1ccccc1)C(=O)O (stereo not given in full) | -3 | 5 | . | -1 | . | 0
Cc1ccc(/C=[N+](\[O-])c2ccc(N(C)C)cc2)c2nsnc12 | 11 | . | -6 | 0 | 4 | 1
CC(C)Nc1nc(NC(C)C)nc(Nn2cnnc2)n1 | 0 | . | -2 | -1 | 4 | 0
CCOC(=O)C1=C(N)c2ccccc2CC1C(C)C (stereo not given) | -6 | 123* | . | -1 | -4 | 1
COc1cc2nc(N3CCNCC3)nc(N)c2cc1OC | -74 | 1 | . | -1 | -2 | 2
COc1ccc(-n2c(SCC(=O)Nc3cc(C)on3)nc3c([nH]c4ccccc43)c2=O)cc1OC | 25* | . | 0 | -1 | 4 | 0
C[C@H](CO)N1C[C@H](C)[C@@H](CN(C)Cc2ccc(C(F)(F)F)cc2)Oc2ccc(NC(=O)C3CCCCC3)cc2CC1=O | . | 71* | 5 | . | . | .
O=C(Cn1c(O)c(/C=C2\C=Nc3ccccc32)sc1=O)Nc1ccc2c(c1)OCO2 | 36* | 14 | 5 | -3 | -5 | 1
COc1cc(C=C2NC(=O)NC2=O)ccc1O | . | -1 | 9 | . | . | .
O=C1OC(COc2ccc(Br)cc2)CN1c1ccccc1 (stereo not given) | 3 | . | 2 | -1 | 87* | 0
CN1CCN(c2ccc(Cl)cc2NC(=O)C2COc3ccccc3O2)CC1 (stereo not given) | -8 | . | . | -3 | 71* | 1
Cn1nc(C(=O)Nc2ccc(Cl)c(S(=O)(=O)N3CCOCC3)c2)c2ccccc2c1=O | -18 | -1 | -7 | -2 | 0 | 0
Cc1nonc1NC(=O)CSc1nnc(-c2ccoc2C)n1CC(C)C | -3 | 20 | . | . | 177* | -1
O=C(NCCN1CCOCC1)c1cccc(S(=O)(=O)Nc2cc(Cl)ccc2Cl)c1 | -4 | 5 | -4 | -1 | -2 | 0
Cn1c(=O)c([N+](=O)[O-])c(NCC2CCCO2)c2ccccc21 (stereo not given) | -5 | . | 2 | -1 | 73* | 0
Cc1cc(NS(=O)(=O)c2ccc(Cl)cc2)nn1CC(=O)NCc1ccco1 | -7 | 98* | . | 0 | 2 | 1
COc1ccccc1-c1sc2ccccc2c1-c1ccc(OCCN2CCCCC2)cc1 | ? | -16 | . | 0 | -3 | -2
C[C@@H]1CCCCO[C@@H](CN(C)Cc2ccc(C(=O)O)cc2)[C@H](C)CN([C@H](C)CO)C(=O)c2cc(NC(=O)CCCN(C)C)ccc2O1 | . | . | 130* | . | . | .
CC1=C(c2ccccc2)[N+](=O)C2(CCCCC2)N1[O-] | -3 | 7 | -4 | -2 | -4 | -1
NC(=O)C1CCN(c2nc(-c3cccnc3)cs2)CC1 | 33* | -17 | -1 | 0 | -3 | 0
C/C(=N\NS(C)(=O)=O)c1ccccc1 | 1 | 9 | . | -1 | 94* | 1
CC(C)NC(=O)CS(=O)(=O)c1ccccc1 | 7 | 112* | -5 | -1 | -1 | 0
